ChEMBL document CHEMBL1275442, “Pharmacokinetics and tissue distribution of anidulafungin in rats” (Antimicrob Agents Chemother, 2008)
In brackets after ≈: the same amount, converted by molar mass. *1 amine or outer side, *2 acyl side, *3 side chain or, on linkers, in order; H or OH if unused. Where a SMILES comes first, the peptide text is derived from it. Bridges are numbered along the chain shown (N, C = ends). [ ]: non-standard residue; d: D form. The star is where a group is joined. hTyr(3S-OH,4S-OH,3'-OSO3H) = N[C@H](C(=O)O)[C@H](O)[C@@H](O)c1ccc(O)c(OS(=O)(=O)O)c1; pTerphenylCO(4''-OnC5H11) = CCCCCOc1ccc(-c2ccc(-c3ccc(C(=O)*)cc3)cc2)cc1; Orn(4R-OH,5R-OH) = O=C([C@H](C[C@@H](O)[C@@H](O)N[*:3])N[*:1])[*:2]; hTyr(3S-OH,4S-OH) = N[C@H](C(=O)O)[C@H](O)[C@@H](O)c1ccc(O)cc1; Pro(3S-OH,4S-Me) = C[C@H]1CN[C@H](C(=O)O)[C@H]1O; X1 = CCCCCOc1ccc(-c2cc(-c3ccc(C(=O)*)cc3)no2)cc1; Gln(3R-OH) = NC(=O)C[C@@H](O)[C@H](N)C(=O)O; Hyp = O=C(O)[C@@H]1C[C@@H](O)CN1

What was measured:
[1] = Ratio of AUC (0 to infinity) in F344 rat liver to AUC (0 to infinity) in F344 rat plasma at 5 mg/kg, iv administered as single bolus dose; type: ADME, organism-based; design: dose 5 mg/kg, route intravenous; conditions: liver and plasma
Procedure, shortened: (§1)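 Male F344 rats, 10–11 weeks old, 223.6–243.8 g, given a single IV dose of [¹⁴C]-labelled drug over about 5 min. Tissue and plasma sampled predose and at 0.083–72 h, n = 3 per time point. Parent drug measured by HPLC-UV; tissue LLOQ 220 ng/g, plasma LLOQ 20 ng/ml. AUC0-∞ by noncompartmental analysis of the composite mean profile; ratio is tissue AUC over plasma AUC.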

[2] = Ratio of AUC (0 to infinity) in F344 rat kidney to AUC (0 to infinity) in F344 rat plasma at 5 mg/kg, iv administered as single bolus dose; type: ADME, organism-based; design: dose 5 mg/kg, route intravenous; conditions: kidney and plasma; procedure, shortened: as §1
[3] = Ratio of AUC (0 to infinity) in F344 rat lung to AUC (0 to infinity) in F344 rat plasma at 5 mg/kg, iv administered as single bolus dose; type: ADME, organism-based; design: dose 5 mg/kg, route intravenous; conditions: lung and plasma; procedure, shortened: as §1
Aspergillus fumigatus = experiment: Antifungal activity against Aspergillus fumigatus; type: functional
[4] = Volume of distribution in F344 rat at 5 mg/kg, iv administered as single bolus dose; type: ADME, organism-based; design: dose 5 mg/kg, route intravenous; conditions: in vivo
Procedure, shortened: (§2)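 F344 males, 10 to 11 weeks old and 223.6 to 243.8 g, got a single 5 mg/kg iv dose of [14C]anidulafungin over about 5 min. Plasma and tissues were collected predose and at 0.083 to 72 h, n = 3 per time point. Parent drug was quantified by HPLC-UV, with LLOQ/ULOQ of 20/5,120 ng/ml in plasma and 220/56,320 ng/g in tissue. Noncompartmental parameters came from a composite mean concentration-time profile.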

Candida = experiment: Antifungal activity against Candida sp.; type: functional
[5] = Total body clearance in F344 rat at 5 mg/kg, iv administered as single bolus dose; type: ADME, organism-based; design: dose 5 mg/kg, route intravenous; conditions: in vivo; procedure, shortened: as §2
Aspergillus flavus = experiment: Antifungal activity against Aspergillus flavus; type: functional
[6] = Ratio of AUC in rat liver to AUC in rat plasma at 1 mg/kg, iv; type: ADME, organism-based; design: dose 1 mg/kg, route intravenous; conditions: liver and plasma, read-out: Ratio AUC
[7] = Ratio of AUC in rat kidney to AUC in rat plasma at 1 mg/kg, iv; type: ADME, organism-based; design: dose 1 mg/kg, route intravenous; conditions: kidney and plasma, read-out: Ratio AUC
[8] = Ratio of AUC in rat lung to AUC in rat plasma at 1 mg/kg, iv; type: ADME, organism-based; design: dose 1 mg/kg, route intravenous; conditions: lung and plasma, read-out: Ratio AUC

## CC[C@H](C)C[C@H](C)CCCCCCCCC(=O)N[C@H]1C[C@@H](O)[C@@H](NCCN)NC(=O)[C@@H]2[C@@H](O)CCN2C(=O)[C@H]([C@H](O)CCN)NC(=O)[C@H]([C@H](O)[C@@H](O)c2ccc(O)cc2)NC(=O)[C@@H]2C[C@@H](O)CN2C(=O)[C@H]([C@@H](C)O)NC1=O [CASPOFUNGIN]
[1]
  Kp: 12.4
[2]
  Kp: 10.7
[3]
  Kp: 10.4

## CCCCCOc1ccc(-c2ccc(-c3ccc(C(=O)N[C@H]4C[C@@H](O)[C@@H](O)NC(=O)[C@@H]5[C@@H](O)[C@@H](C)CN5C(=O)[C@H]([C@@H](C)O)NC(=O)[C@H]([C@H](O)[C@@H](O)c5ccc(O)cc5)NC(=O)[C@@H]5C[C@@H](O)CN5C(=O)[C@H]([C@@H](C)O)NC4=O)cc3)cc2)cc1 [ANIDULAFUNGIN] ({pTerphenylCO(4''-OnC5H11)}-[Orn(4R-OH,5R-OH)]T[Hyp][hTyr(3S-OH,4S-OH)]T[Pro(3S-OH,4S-Me)]; lactam 1-C)
Aspergillus fumigatus
  MIC90: 0.03 µg/mL (≈ 0.0263 µM)
[4]
  Vd: 2.2 L/kg
Candida
  MIC90: 0.06 µg/mL (≈ 0.0526 µM)
[5]
  clearance: 1.4 mL/min/kg
Aspergillus flavus
  MIC90: 0.08 µg/mL (≈ 0.0702 µM)

## CCCCCOc1ccc(-c2cc(-c3ccc(C(=O)N[C@H]4C[C@@H](O)[C@@H](O)NC(=O)[C@@H]5[C@@H](O)[C@@H](C)CN5C(=O)[C@H]([C@H](O)CC(N)=O)NC(=O)[C@H]([C@H](O)[C@@H](O)c5ccc(O)c(OS(=O)(=O)O)c5)NC(=O)[C@@H]5C[C@@H](O)CN5C(=O)[C@H]([C@@H](C)O)NC4=O)cc3)no2)cc1 [MICAFUNGIN] (X1-[Orn(4R-OH,5R-OH)]T[Hyp][hTyr(3S-OH,4S-OH,3'-OSO3H)][Gln(3R-OH)][Pro(3S-OH,4S-Me)]; lactam 1-C)
[6]
  Kp: 7.8
[7]
  Kp: 3.2
[8]
  Kp: 3.6
